Experimental data as given in ChEMBL document CHEMBL2412955, “Synthesis and antibacterial activities of N-substituted-glycinyl 1H-1,2,3-triazolyl oxazolidinones” (2013).
Converted amounts (≈) assume the structure as drawn.

Assays:
Type in all cases: functional
Staphylococcus aureus [1] = assay: Antibacterial activity against Staphylococcus aureus ATCC 25923 after 18 hrs by […] in presence of human plasma; details: ATCC 25923, Plasma
In short: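 To gauge plasma protein binding and/or plasma instability, MIC was determined in Mueller-Hinton broth containing 50% human plasma. Linezolid served as a reference agent. Ratio compares this MIC with the MIC obtained without plasma.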

Staphylococcus aureus [2] = assay: Antibacterial activity against Staphylococcus aureus ATCC 25923 after 18 hrs by NCCLS agar dilution method; details: ATCC 25923, 18 h
In short: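 Plain Mueller-Hinton agar, agar dilution per NCCLS, concentrations 0.12–64 µg/ml. Test agents in 80% DMSO in water, linezolid in 40% water in ethanol, vancomycin in water. Final inoculum 10^7 CFU/ml, 35 °C for 18 h. MIC = lowest concentration inhibiting visible growth.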

Moraxella catarrhalis = assay: Antibacterial activity against Moraxella catarrhalis ATCC 8176 after 18 hrs by NCCLS agar dilution method; details: ATCC 8176, 18 h
In short: (§1)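 NCCLS agar dilution on Mueller-Hinton agar with 5% sheep blood added to support growth. Drug dilutions 0.12–64 µg/ml. Test agents in 80% DMSO in water, linezolid in 40% water in ethanol. Final inoculum 10^7 CFU/ml, 18 h at 35 °C. MIC read as the lowest concentration with no visible growth.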

Streptococcus pneumoniae = assay: Antibacterial activity against penicillin-resistant Streptococcus pneumoniae after 18 hrs by NCCLS agar dilution method
In short: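 Agar dilution was run on Mueller-Hinton agar supplemented with 5% sheep blood, with drug dilutions from 0.12 to 64 µg/ml. Test compounds were dissolved in 80% DMSO in water. Final inoculum was 10^7 CFU/ml, incubated at 35 °C for 18 h. MIC was the lowest concentration preventing visible growth.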

Haemophilus influenzae = assay: Antibacterial activity against Haemophilus influenzae ATCC 49247 after 18 hrs by NCCLS agar dilution method; details: ATCC 49247, 18 h; in short: as §1
Escherichia coli = assay: Antibacterial activity against Escherichia coli ATCC 25922 after 18 hrs by NCCLS agar dilution method; details: ATCC 25922, 18 h
In short: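 Agar dilution per NCCLS on Mueller-Hinton agar, drug dilutions 0.12–64 µg/ml. Linezolid dissolved in 40% water in ethanol, vancomycin in water, test agents in 80% DMSO in water. Inoculum 10^7 CFU/ml (final), incubated 35 °C for 18 h. MIC is the lowest concentration preventing visible growth.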

Enterococcus [3] = assay: Antibacterial activity against vancomycin-resistant Enterococcus after 18 hrs by NCCLS agar dilution method
In short: (§2)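 Clinical isolates were tested by agar dilution on Mueller-Hinton agar with drug dilutions from 0.12 to 64 µg/ml. Test compounds were dissolved in 80% DMSO in water. Final inoculum was 10^7 CFU/ml, incubated at 35 °C for 18 h. MIC was the lowest concentration inhibiting visible growth.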

Enterococcus [4] = assay: Antibacterial activity against vancomycin-susceptible Enterococcus after 18 hrs by NCCLS agar dilution method; in short: as §2
Staphylococcus [5] = assay: Antibacterial activity against methicillin-susceptible coagulase-negative Staphylococcus after 18 hrs by NCCLS agar dilution method; in short: as §2
Staphylococcus [6] = assay: Antibacterial activity against methicillin-resistant coagulase-negative Staphylococcus after 18 hrs by NCCLS agar dilution method; in short: as §2
Staphylococcus aureus [7] = assay: Antibacterial activity against methicillin-susceptible Staphylococcus aureus after 18 hrs by NCCLS agar dilution method; in short: as §2
Staphylococcus aureus [8] = assay: Antibacterial activity against methicillin-resistant Staphylococcus aureus after 18 hrs by NCCLS agar dilution method; in short: as §2

Compound Cc1cn(C[C@H]2CN(c3ccc(N4CCN(C(=O)CNC(=O)C(F)(F)F)CC4)c(F)c3)C(=O)O2)nn1 has an MIC (Staphylococcus aureus [1]) of 16 µg/mL, an MIC (Staphylococcus aureus [2]) of 8 µg/mL (≈ 15.6 µM) and an MIC (Moraxella catarrhalis) of 16 µg/mL (≈ 31.2 µM). The MIC (Streptococcus pneumoniae) was 1 µg/mL (≈ 1.95 µM), the MIC (Haemophilus influenzae) was 32 µg/mL (≈ 62.3 µM) and the MIC (Escherichia coli) was greater than 64 µg/mL. The MIC (Enterococcus [3]) was 4 µg/mL (≈ 7.79 µM), the MIC (Enterococcus [4]) was 4 µg/mL (≈ 7.79 µM) and the MIC (Staphylococcus [5]) was 4 µg/mL (≈ 7.79 µM). The MIC (Staphylococcus [6]) was 4 µg/mL (≈ 7.79 µM), the MIC (Staphylococcus aureus [7]) was 4 µg/mL (≈ 7.79 µM) and the MIC (Staphylococcus aureus [8]) was 4 µg/mL (≈ 7.79 µM).
In the case of CC(C)(C)OC(=O)NCC(=O)N1CCN(c2ccc(N3C[C@H](Cn4ccnn4)OC3=O)cc2F)CC1, the MIC (Staphylococcus aureus [1]) is reported as 8 µg/mL, the MIC (Staphylococcus aureus [2]) is reported as 4 µg/mL (≈ 7.94 µM) and the MIC (Moraxella catarrhalis) is reported as 32 µg/mL (≈ 63.6 µM). For the same compound, the MIC (Streptococcus pneumoniae) was 2 µg/mL (≈ 3.97 µM), the MIC (Haemophilus influenzae) was greater than 64 µg/mL and the MIC (Escherichia coli) was greater than 64 µg/mL. The MIC (Enterococcus [3]) was 2 µg/mL (≈ 3.97 µM), the MIC (Enterococcus [4]) was 2 µg/mL (≈ 3.97 µM) and the MIC (Staphylococcus [5]) was 2 µg/mL (≈ 3.97 µM). For the same compound, the MIC (Staphylococcus [6]) was 2 µg/mL (≈ 3.97 µM), the MIC (Staphylococcus aureus [7]) was 2 µg/mL (≈ 3.97 µM) and the MIC (Staphylococcus aureus [8]) was 2 µg/mL (≈ 3.97 µM).
With Cc1cn(C[C@H]2CN(c3ccc(N4CCN(C(=O)CNC(=O)OC(C)(C)C)CC4)c(F)c3)C(=O)O2)nn1 the MIC (Staphylococcus aureus [1]) was 16 µg/mL, the MIC (Staphylococcus aureus [2]) was 4 µg/mL (≈ 7.73 µM) and the MIC (Moraxella catarrhalis) was 16 µg/mL (≈ 30.9 µM). For the same compound, the MIC (Streptococcus pneumoniae) was 4 µg/mL (≈ 7.73 µM), the MIC (Haemophilus influenzae) was no less than 64 µg/mL and the MIC (Escherichia coli) was greater than 64 µg/mL. The MIC (Enterococcus [3]) was 8 µg/mL (≈ 15.5 µM), the MIC (Enterococcus [4]) was 4 µg/mL (≈ 7.73 µM) and the MIC (Staphylococcus [5]) was 4 µg/mL (≈ 7.73 µM). For the same compound, the MIC (Staphylococcus [6]) was 4 µg/mL (≈ 7.73 µM), the MIC (Staphylococcus aureus [7]) was 4 µg/mL (≈ 7.73 µM) and the MIC (Staphylococcus aureus [8]) was 8 µg/mL (≈ 15.5 µM).
With CC(=O)NCC(=O)N1CCN(c2ccc(N3C[C@H](Cn4ccnn4)OC3=O)cc2F)CC1 the MIC (Staphylococcus aureus [1]) was 8 µg/mL, the MIC (Staphylococcus aureus [2]) was 4 µg/mL (≈ 8.98 µM) and the MIC (Moraxella catarrhalis) was 32 µg/mL (≈ 71.8 µM). For the same compound, the MIC (Streptococcus pneumoniae) was 1 µg/mL (≈ 2.24 µM), the MIC (Haemophilus influenzae) was 64 µg/mL (≈ 144 µM) and the MIC (Escherichia coli) was greater than 64 µg/mL. The MIC (Enterococcus [3]) was 2 µg/mL (≈ 4.49 µM), the MIC (Enterococcus [4]) was 2 µg/mL (≈ 4.49 µM) and the MIC (Staphylococcus [5]) was 2 µg/mL (≈ 4.49 µM). The MIC (Staphylococcus [6]) was 2 µg/mL (≈ 4.49 µM), the MIC (Staphylococcus aureus [7]) was 2 µg/mL (≈ 4.49 µM) and the MIC (Staphylococcus aureus [8]) was 4 µg/mL (≈ 8.98 µM).
CC(=O)NCC(=O)N1CCN(c2ccc(N3C[C@H](Cn4cc(C)nn4)OC3=O)cc2F)CC1 showed an MIC (Staphylococcus aureus [1]) of 8 µg/mL, an MIC (Staphylococcus aureus [2]) of 4 µg/mL (≈ 8.71 µM) and an MIC (Moraxella catarrhalis) of 16 µg/mL (≈ 34.8 µM). For the same compound, the MIC (Streptococcus pneumoniae) was 1 µg/mL (≈ 2.18 µM), the MIC (Haemophilus influenzae) was 32 µg/mL (≈ 69.6 µM) and the MIC (Escherichia coli) was greater than 64 µg/mL. The MIC (Enterococcus [3]) was 4 µg/mL (≈ 8.71 µM), the MIC (Enterococcus [4]) was 2 µg/mL (≈ 4.35 µM) and the MIC (Staphylococcus [5]) was 2 µg/mL (≈ 4.35 µM). For the same compound, the MIC (Staphylococcus [6]) was 2 µg/mL (≈ 4.35 µM), the MIC (Staphylococcus aureus [7]) was 2 µg/mL (≈ 4.35 µM) and the MIC (Staphylococcus aureus [8]) was 2 µg/mL (≈ 4.35 µM).
In the case of Cc1cn(C[C@H]2CN(c3ccc(N4CCN(C(=O)CNC(=O)C(Cl)Cl)CC4)c(F)c3)C(=O)O2)nn1, the MIC (Staphylococcus aureus [1]) is reported as 16 µg/mL, the MIC (Staphylococcus aureus [2]) is reported as 8 µg/mL (≈ 15.1 µM) and the MIC (Moraxella catarrhalis) is reported as 16 µg/mL (≈ 30.3 µM). It also gave an MIC (Streptococcus pneumoniae) of 2 µg/mL (≈ 3.79 µM), an MIC (Haemophilus influenzae) greater than 32 µg/mL and an MIC (Escherichia coli) greater than 64 µg/mL. For the same compound, the MIC (Enterococcus [3]) was 4 µg/mL (≈ 7.57 µM), the MIC (Enterococcus [4]) was 4 µg/mL (≈ 7.57 µM) and the MIC (Staphylococcus [5]) was 4 µg/mL (≈ 7.57 µM). The MIC (Staphylococcus [6]) was 4 µg/mL (≈ 7.57 µM), the MIC (Staphylococcus aureus [7]) was 4 µg/mL (≈ 7.57 µM) and the MIC (Staphylococcus aureus [8]) was 4 µg/mL (≈ 7.57 µM).
CCOC(=O)CC(=O)NCC(=O)N1CCN(c2ccc(N3C[C@H](Cn4ccnn4)OC3=O)cc2F)CC1 was tested, and the MIC (Staphylococcus aureus [1]) was 16 µg/mL, the MIC (Staphylococcus aureus [2]) was 8 µg/mL (≈ 15.5 µM) and the MIC (Moraxella catarrhalis) was 32 µg/mL (≈ 61.8 µM). It also gave an MIC (Streptococcus pneumoniae) of 2 µg/mL (≈ 3.86 µM), an MIC (Haemophilus influenzae) of 64 µg/mL (≈ 124 µM) and an MIC (Escherichia coli) greater than 64 µg/mL. For the same compound, the MIC (Enterococcus [3]) was 8 µg/mL (≈ 15.5 µM), the MIC (Enterococcus [4]) was 4 µg/mL (≈ 7.73 µM) and the MIC (Staphylococcus [5]) was 4 µg/mL (≈ 7.73 µM). It also gave an MIC (Staphylococcus [6]) of 4 µg/mL (≈ 7.73 µM), an MIC (Staphylococcus aureus [7]) of 4 µg/mL (≈ 7.73 µM) and an MIC (Staphylococcus aureus [8]) of 4 µg/mL (≈ 7.73 µM).
CCOC(=O)CC(=O)NCC(=O)N1CCN(c2ccc(N3C[C@H](Cn4cc(C)nn4)OC3=O)cc2F)CC1 was tested, and the MIC (Staphylococcus aureus [1]) was 16 µg/mL, the MIC (Staphylococcus aureus [2]) was 8 µg/mL (≈ 15.1 µM) and the MIC (Moraxella catarrhalis) was greater than 64 µg/mL. It also gave an MIC (Streptococcus pneumoniae) of 4 µg/mL (≈ 7.53 µM), an MIC (Haemophilus influenzae) greater than 64 µg/mL and an MIC (Escherichia coli) greater than 64 µg/mL. For the same compound, the MIC (Enterococcus [3]) was 4 µg/mL (≈ 7.53 µM), the MIC (Enterococcus [4]) was 4 µg/mL (≈ 7.53 µM) and the MIC (Staphylococcus [5]) was 4 µg/mL (≈ 7.53 µM). The MIC (Staphylococcus [6]) was 4 µg/mL (≈ 7.53 µM), the MIC (Staphylococcus aureus [7]) was 4 µg/mL (≈ 7.53 µM) and the MIC (Staphylococcus aureus [8]) was 4 µg/mL (≈ 7.53 µM).
